Data reported in PMC6910256 (Journal of photochemistry and photobiology. A, Chemistry, 2019).
Read-outs that look alike come from different tables or passages of the source.

Columns and labels:
[1] = molecular target: T1, DUSP5 PD (Homo sapiens, UniProt Q16690); test: Reaction progress curve analysis of irreversible DUSP5 PD inactivation; assay type: biochemical; conditions: for fold less effective than merbromin (time-dependent inhibition): absence of DTT
T1 sequence (Q16690 178-319 limits assumed): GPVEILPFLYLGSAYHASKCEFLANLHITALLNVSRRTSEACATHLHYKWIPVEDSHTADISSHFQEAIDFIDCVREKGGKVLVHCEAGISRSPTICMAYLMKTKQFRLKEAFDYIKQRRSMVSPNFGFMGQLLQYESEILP

[2] = molecular target: T1, DUSP5 PD; test: Spectral analysis of other xanthene dyes binding to DUSP5 PD protein; conditions: 4 μM compound, 4 μM protein
In short: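 Each test compound at 4 μM in assay buffer, without or with 1 mM DTT, in 2 mL quartz cuvettes. Absorbance was scanned at 1 nm intervals from 400 to 600 nm. DUSP5 PD was then added to a final 4 μM and the sample rescanned. Blanks were buffer with or without DTT, plus buffer with 4 μM protein. Spectra without protein were subtracted from spectra with protein to give difference spectra.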

[3] = molecular target: T1, DUSP5 PD; test: Steady-state competitive inhibition kinetics; assay type: biochemical; conditions: vs pNPP
In short: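 Initial DUSP5 PD velocities were measured across 3–81 mM pNPP and 0–30 μM test compound, in assay buffer with 1 mM DTT. The data were fitted globally to a steady-state competitive inhibition model (equation 5), giving Vmax, Km and Ki ± SE.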

[4] = molecular target: T2, GST-DUSP5 (Homo sapiens, UniProt Q16690); test: Prestwick drug library pNPP enzyme assay screen; assay type: biochemical; conditions: 50 μM drug, 5 mM pNPP
T2 sequence (Q16690 178-319 limits assumed): T1 sequence (Q16690 178-319 limits assumed)

[5] = Nephelometry; assay type: physicochemical; conditions: assay buffer pH 7.5 without vs with 1 mM DTT
In short: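 Aggregation was tested in 96-well plates using substrate-free assay buffer at pH 7.5, without or with 1 mM DTT. Serially diluted compound was added to give final concentrations of 1–100 μM or 1–300 μM, depending on compound.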

[6] = molecular target: T3, GST-DUSP5 (full length DUSP5, pERK substrate) (Homo sapiens, UniProt Q16690); test: In vitro ERK dephosphorylation Western blot assay; assay type: biochemical
T3 sequence (Q16690 1-384): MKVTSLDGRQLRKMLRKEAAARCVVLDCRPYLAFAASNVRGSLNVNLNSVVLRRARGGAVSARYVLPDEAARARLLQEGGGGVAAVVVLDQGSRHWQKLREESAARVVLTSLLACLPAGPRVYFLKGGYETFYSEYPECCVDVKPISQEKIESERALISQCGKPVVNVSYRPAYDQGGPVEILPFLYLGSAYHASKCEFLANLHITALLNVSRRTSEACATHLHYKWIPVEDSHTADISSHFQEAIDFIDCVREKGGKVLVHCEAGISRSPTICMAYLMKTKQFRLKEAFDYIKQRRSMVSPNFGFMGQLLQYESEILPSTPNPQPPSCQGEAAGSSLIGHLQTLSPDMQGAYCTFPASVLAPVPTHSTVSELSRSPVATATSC

[7] = cited from earlier work
[8] = tested on: ulcerative hemangioma; conditions: topical use in the clinic; cited from earlier work
[9] = molecular target: T1, DUSP5 PD; test: DUSP5 phosphatase domain pNPP assay, IC50 from initial velocities; assay type: biochemical
In short: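 Recombinant DUSP5 phosphatase domain in 100 mM Tris, 100 mM NaCl, 5 mM MgCl2, pH 7.5, without or with 1 mM DTT, using 5 mM pNPP (near Km). Compound was serially diluted and enzyme added from a 25 μM stock. After 0, 30 or 60 min dark incubation, A405 was read every 30 s for 10 min at 25°C. Blank-subtracted slopes were normalised to vehicle controls and fitted to equation 2. Three or four trials of triplicate wells.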

[10] = molecular target: T1, DUSP5 PD; test: Incandescent bulb kinetic studies, noncompetitive inhibition models; assay type: biochemical
In short: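 DUSP5 PD (final 1 μM) in 100 mM Tris pH 7.5, 100 mM NaCl, 5 mM MgCl2, 1 mM DTT, precooled to 4°C. Incubated in glass tubes with test compound (1 mM aqueous stock, light-protected), either light-limited or under incandescent illumination. Substrate was 3, 9 or 27 mM pNPP, with pNPP-only background subtraction. Initial velocities came from linear fits of p-nitrophenolate (ε 18,000). Fits were global noncompetitive models: a single Ki (equation 6), or slope Kis and intercept Kii (equation 7).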

[11] = molecular target: T1, DUSP5 PD; test: LED illumination kinetic studies; assay type: biochemical; conditions: 555 nm LED, 30 min, 825 lux
In short: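 Samples of 4 mL containing 1 μM DUSP5 PD and 0, 1, 2 or 3.5 μM test compound were prepared at 20°C under <1 lux. They were then treated for 30 min, illuminated or light-shielded. Aliquots of 190 μL were started with pNPP (final 0, 3, 9, 27 mM), four replicates each, plated under <1 lux. A405 was read every 30 s for 10 min at 25°C. Initial velocities were globally fitted to the noncompetitive models (equations 6, 7).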

[12] = molecular target: T1, DUSP5 PD; test: Binding of rose bengal to DUSP5 PD by UV-Vis spectral titration; conditions: read-out: Kd for binding to DUSP5; as printed in abstract/highlights
In short: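 Final protein was 0, 1.0, 2.0 and 3.0 μM with 1.08 μM compound, or 0–2.5 μM in 0.5 μM steps with 3.25 or 6.5 μM compound. Absorbance differences were fitted hyperbolically (equation 8) against total protein to obtain Absmax. Fractional absorbance was plotted versus total protein.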

[13] = molecular target: T1, DUSP5 PD; test: Headspace gas sparging kinetic studies; assay type: biochemical; conditions: 1 μM rose bengal, illuminated 15 min
In short: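 Borosilicate tubes held 4 mL assay buffer with 1 μM DUSP5 PD, without or with 1 μM test compound. They were prepared shielded from light, stoppered and kept on ice. Ultrapure air, nitrogen or oxygen was passed through the headspace at 2.5 L/min by needle. Controls: enzyme without compound under room air. After illumination, pNPP hydrolysis was read at 405 nm every 30 s for 10 min at 25°C in 96-well plates, background-subtracted and converted to p-nitrophenolate.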

[14] = with 1 mM DTT, summary of data sets (Table 2)
[15] = without DTT, summary of data sets (Table 2)
[16] = without DTT, fit of kobs replot to equation 4 (Fig. 5c/6c)
[17] = without DTT, fit shown in Fig. 5c/6c
[18] = IC50 against DUSP5 PD activity, with 1 mM DTT, 30 min incubation, mean ± SD
[19] = IC50 against DUSP5 PD activity, with 1 mM DTT, 60 min incubation, mean ± SD
[20] = IC50 against DUSP5 PD activity, without DTT, 30 min incubation, mean ± SD
[21] = IC50 against DUSP5 PD activity, without DTT, 60 min incubation, mean ± SD

Molecule | Inhibitor mechanism (irreversible inactivation) ([1]; with 1 mM DTT) | kinact/KI [1, 14] | Inhibitor mechanism (irreversible inactivation) ([1]; without DTT) | kinact/KI [1, 15] | spectral shift upon addition of DUSP5 PD protein ([2]; with 1 mM DTT) | spectral shift upon addition of DUSP5 PD protein ([2]; without DTT) | inhibitory activity with DUSP5 in library screen [4] | also measured
O=C1OC2(c3ccccc31)c1cc(I)c(O)c(I)c1Oc1c2cc(I)c(O)c1I [Erythrosin B, 2’,4’,5’,7’-tetraiodofluorescein] | single-step | 4.13 ± 0.13 M⁻¹ s⁻¹ | single-step | 4.65 ± 0.71 M⁻¹ s⁻¹ | not diminished | spectrally shifted |  | fold less effective than merbromin (time-dependent inhibition) [1]: roughly 10 fold; steady-state inhibition mechanism [3]: competitive inhibitor
O=C([O-])c1ccccc1-c1c2cc(Br)c(=O)cc-2oc2[c]([Hg+])c([O-])c(Br)cc12.[Na+].[Na+].[OH-] [Merbromin, 2’,7’-dibromo-5’-[hydroxy-mercurio]-fluorescein] | single-step | 6.22 ± 0.74 M⁻¹ s⁻¹ | two-step | 47.08 ± 4.66 M⁻¹ s⁻¹ | blunted | largest spectral shift | showed inhibitory activity | kinact/KI (slope of linear fit) ([1]; with 1 mM DTT, fit shown in Fig. 5c/6c): 6.0 M⁻¹ s⁻¹; kinact/KI (slope from the data fit) ([1]; with DTT, Fig. 5c): 6.0 M⁻¹; fold decrease of kinact/KI in the presence of DTT ([1]; with vs without DTT): 7.6 fold; Ki [1, 16]: 33 µM; kinact [1, 16]: 0.0014 s⁻¹; kinact/KI [1, 17]: 42.4 M⁻¹ s⁻¹; kinact/KI ([1]; without DTT, summary of data sets (Table 2), listed as merbromin): 47 M⁻¹ s⁻¹; effect of DTT addition on compound aggregation [5]: little effect; rank in secondary assay of pERK dephosphorylation among 8 screen hits ([6]; non-cell based western blot): most potent inhibitor
O=C1OC2(c3ccccc31)c1cc(Br)c(O)c(Br)c1Oc1c2cc(Br)c(O)c1Br [Eosin Y, 2’,4’,5’,7’-tetrabromofluorescein] | single-step | 0.9 ± 0.13 M⁻¹ s⁻¹ | two-step | 6.06 ± 2.43 M⁻¹ s⁻¹ | not diminished | spectrally shifted |  | LD50 [7]: > 10 mmol/kg; Ki [1]: 43 µM; kinact [1]: 0.0002 s⁻¹; fold less effective than merbromin (time-dependent inhibition) [1]: roughly 10 fold; kinact/KI [1, 17]: 6.6 M⁻¹ s⁻¹; efficacy in ulcerative hemangioma patients [8]: showed efficacy; IC50 [9, 18]: > 100 µM; IC50 [9, 19]: > 100 µM; IC50 [9, 20]: 63.3 ± 6.9 µM; IC50 [9, 21]: 37.6 ± 4.5 µM; effect of DTT addition on compound aggregation [5]: little effect; IC50 [6]: 12.7 ± 3 µM
O=C(O)c1c(Cl)c(Cl)c(Cl)c(Cl)c1-c1c2cc(I)c(=O)c(I)c-2oc2c(I)c(O)c(I)cc12 [Rose Bengal, 4,5,6,7-tetrachloro-2’,4’,5’,7’-tetraiodofluorescein] |  |  |  |  |  |  |  | Kii, intercept inhibition constant (two Ki noncompetitive model, equation 7) ([10]; 15 min dark incubation): 2.25 ± 0.10 µM; Kii, intercept inhibition constant (two Ki noncompetitive model, equation 7) ([10]; 15 min light exposure): 0.55 ± 0.02 µM; steady-state inhibition mechanism ([10]; vs pNPP): noncompetitive inhibitor; Ki of LED-illuminated samples relative to samples incubated in the dark [11]: about half; Kd [12]: 0.69 µM; DUSP5 PD enzyme activity, oxygen-gassed vs other conditions [13]: significantly lower activities; DUSP5 PD enzyme velocity, nitrogen-gassed vs compressed air or oxygen [13]: significantly higher velocities
N[C@@H](Cc1ccc(O)c(O)c1)C(=O)O [Levodopa] |  |  |  |  |  |  | showed inhibitory activity | 
Cyanocobalamin |  |  |  |  |  |  | showed inhibitory activity | 
CN1CCC2(C)c3cc(O)ccc3N(C)C12.O=C(O)/C=C/C(=O)O (centres unmarked) [Eseroline fumarate salt] |  |  |  |  |  |  | showed inhibitory activity | 
O.O=C1C(O)=C(O)C(=O)C(O)=C1O [Tetrahydroxy 1,4-quinone monohydrate] |  |  |  |  |  |  | showed inhibitory activity | 
Anthracin |  |  |  |  |  |  | showed inhibitory activity | 
O=C1OC2(c3ccc(O)cc3Oc3cc(O)ccc32)c2ccccc21 [Fluorescein] |  |  |  |  | no spectral differences | no spectral differences |  | IC50 [9]: > 300 µM; IC50 [9, 18]: > 300 µM; IC50 [9, 19]: > 300 µM; IC50 [9, 20]: > 300 µM; IC50 [9, 21]: > 300 µM; inhibition of DUSP5 PD activity ([9]; concentrations up to 300 μM): did not inhibit
COc1cc(NC(C)CCCN)c2ncccc2c1 (centres unmarked) [Primaquine diphosphate] |  |  |  |  |  |  | showed inhibitory activity | 
CN(C)[C@@H]1C(O)=C(C(=O)NCNCCCC[C@H](N)C(=O)O)C(=O)[C@@]2(O)C(O)=C3C(=O)c4c(O)cccc4[C@@](C)(O)[C@H]3C[C@@H]12 [Lymecycline] |  |  |  |  |  |  | showed inhibitory activity | 
CC[N+](C)(CC)CCC[n+]1c(-c2ccccc2)c2cc(N)ccc2c2ccc(N)cc21.[I-].[I-] [Propidium iodide] |  |  |  |  |  |  | showed inhibitory activity | 
O=C1OC2(c3cc(Cl)c(O)cc3Oc3cc(O)c(Cl)cc32)c2ccccc21 [2’,7’-dichlorofluorescein] | single-step | 0.14 ± 0.02 M⁻¹ s⁻¹ | single-step | 0.41 ± 0.06 M⁻¹ s⁻¹ | no spectral differences | no spectral differences |  | 
O=C1OC2(c3cc(Br)c(O)cc3Oc3cc(O)c(Br)cc32)c2ccccc21 [2’,7’-dibromofluorescein] | single-step | 0.84 ± 0.07 M⁻¹ s⁻¹ | single-step | 2.40 ± 0.48 M⁻¹ s⁻¹ | shifted slightly | shifted slightly |  | 
